Experimental data: ChEMBL document CHEMBL1148464, “Cytotoxic activity of metal complexes of biogenic polyamines: polynuclear platinum(II) chelates” (J Med Chem, 2004)

Legend:
Assay type in all cases: functional, cell-based
HSC-3 = assay: Cytotoxic potency against human HSC-3 cell line expressed as inhibitory concentration
How it was run: (§1)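 Adherent cells grown in high-glucose DMEM with 10% FCS, harvested with trypsin/EDTA. Seeded at 3 × 10^5 cells/mL; drug at 5–150 µM added after 24 h, 37 °C. IC50 derived from 72 h exposure dose-response curves; only effects persisting 3 days after drug removal reported. Trypan blue counts plus MTT and Alamar blue viability readouts, triplicate.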

MOLT-3 = assay: Cytotoxic potency against human MOLT-3 cell line expressed as inhibitory concentration
How it was run: (§2)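 Suspension cultures in RPMI-1640 with 25 mM HEPES and 10% FCS, seeded at 3 × 10^5 cells/mL; drug (5–150 µM) added 24 h later, 37 °C. IC50 taken from dose-response curves after 72 h exposure, counting irreversible effects only (drug washed out, 3 further days). Read-out by Trypan blue exclusion, MTT (4 h, 570 nm) and Alamar blue (8 h, 570/600 nm); triplicate.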

HeLa = assay: Cytotoxic potency against human HeLa cell line expressed as inhibitory concentration
How it was run: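 Monolayers in high-glucose DMEM with 10% FCS, harvested with an EDTA/PBS dissociation medium. Plated at 3 × 10^5 cells/mL, dosed 24 h later with 5–150 µM at 37 °C. IC50 from 72 h dose-response curves, irreversible effects only (3-day drug-free recovery). Measured by Trypan blue exclusion, MTT (570 nm) and Alamar blue (570/600 nm) assays, in triplicate.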

L132 = assay: Cytotoxic potency against human L-132 cell line expressed as inhibitory concentration; how it was run: as §1
THP-1 = assay: Cytotoxic potency against human THP-1 cell line expressed as inhibitory concentration; how it was run: as §2

Sequence | IC50 (HSC-3) [µM] | IC50 (MOLT-3) [µM] | IC50 (HeLa) [nM] | IC50 (L132) [nM] | IC50 (THP-1) [nM]
CARBOPLATIN | 3 |  |  |  | 
CISPLATIN | 7 | 4 | 2000 | 2000 | 2000
